Bioassay records (PubChem BioAssay)
TRPC4 agonist: TRPC4 (mouse) channel activation; B-score at 10 µM; 0.49% of 310,000 active; AID 2237; Q9QUQ5; HEK293 TRPC4beta/mu-opioid, Fluo4 calcium fluorescence; active compounds read high;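 active = B-score above 5 SD of library B-scores, and initial fluorescence ratio not above library mean plus 5 SD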;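 note: positive B-score marks a calcium rise read as TRPC4 activation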
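Assay system: HEK293 stable line with TRPC4beta plus mu-opioid receptor. Times: dye 45 min RT, read 110 s. Measured by: kinetic Fluo4 calcium fluorescence. Measure: B score of integrated ratio. Controls: assay buffer as low control, maximal DAMGO as high control.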
TRPC4 block: TRPC4 (mouse) channel inhibition | B-score at 10 µM | Q9QUQ5 | 0.39% of 300,000 active | HEK293 TRPC4beta/mu-opioid, DAMGO-evoked Fluo4 calcium flux; active compounds read low;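 active = B-score over 3 SD under the library average, no early fluorescence shift, positive overall ratio signal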
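System: stable TRPC4beta/mu-opioid receptor HEK293 cells; Dosing: single-point compound dosing; Measured by: Fluo4 Ca2+ flux fluorescence; Read-out basis: per-well B score of integrated baseline-normalized Fluo4 ratio.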
TRPC4 PAM: allosterically enhances the mouse TRPC4 cation channel | Q9QUQ5 | AID 2227 | HEK293 TRPC4beta/mu-opioid, DAMGO EC20, Fluo-4 Ca2+ flux; active compounds read high | B-score at 10 µM | 0.42% of 310,000 active;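 active = B-score of calcium response area above 5 SD of library B-scores, with initial fluorescence ratio within 5 SD of library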
TRPC6 act: activators of mouse TRPC6 channel | HEK293-TRPC6 membrane potential dye fluorescence; active compounds read high | B-score at 10 µM | 0.13% of 310,000 active | AID 2550;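 active = B-score of the integrated fluorescence ratio above library mean plus 3 SD, and starting fluorescence ratio within library mean plus 5 SD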;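 note: higher score means more depolarization so channel activation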
Target sequence (Q61143 whole entry, looked up): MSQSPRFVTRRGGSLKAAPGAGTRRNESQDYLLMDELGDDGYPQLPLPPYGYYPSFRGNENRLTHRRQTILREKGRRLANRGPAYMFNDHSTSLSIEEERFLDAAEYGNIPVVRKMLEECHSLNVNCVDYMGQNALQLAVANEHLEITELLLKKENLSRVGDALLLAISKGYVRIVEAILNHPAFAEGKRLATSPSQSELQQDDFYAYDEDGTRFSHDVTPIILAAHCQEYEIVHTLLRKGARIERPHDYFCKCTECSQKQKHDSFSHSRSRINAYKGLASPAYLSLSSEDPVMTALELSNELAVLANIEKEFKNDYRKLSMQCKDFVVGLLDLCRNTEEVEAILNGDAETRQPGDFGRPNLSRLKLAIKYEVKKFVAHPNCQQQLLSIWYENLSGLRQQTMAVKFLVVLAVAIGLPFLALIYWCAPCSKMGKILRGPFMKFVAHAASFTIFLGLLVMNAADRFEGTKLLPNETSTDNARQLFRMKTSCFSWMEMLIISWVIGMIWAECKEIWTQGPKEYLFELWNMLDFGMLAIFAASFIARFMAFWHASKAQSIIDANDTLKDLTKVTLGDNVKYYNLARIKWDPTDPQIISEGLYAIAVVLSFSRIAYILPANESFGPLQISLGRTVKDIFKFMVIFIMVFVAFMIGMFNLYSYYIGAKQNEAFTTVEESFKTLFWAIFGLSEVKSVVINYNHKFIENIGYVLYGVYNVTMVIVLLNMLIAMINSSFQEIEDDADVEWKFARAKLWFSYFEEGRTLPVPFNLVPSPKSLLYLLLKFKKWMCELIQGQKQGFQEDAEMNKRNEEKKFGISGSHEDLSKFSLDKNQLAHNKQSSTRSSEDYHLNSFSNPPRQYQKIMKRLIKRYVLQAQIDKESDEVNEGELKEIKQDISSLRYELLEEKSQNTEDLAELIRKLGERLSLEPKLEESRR
TRPC6 inhibitor: inhibitors of mouse TRPC6 channel; B-score at 10 µM; Q61143; HEK293-TRPC6, membrane potential dye, ACh-evoked depolarization; active compounds read low; AID 2553; 1.1% of 310,000 active;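 active = B-score under library mean minus 3 SD, initial fluorescence not abnormally high, positive integrated signal ratio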;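 note: B-score derived from integrated fluorescence ratio over the kinetic read; more negative B-score means stronger inhibition of depolarization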
TRPC4 spec 2: second selectivity test of TRPC6 inhibitors: effect on mouse TRPC4 | 42% of 920 active | AID 2776 | inhibition, % at 10 µM | shares compounds with TRPC6 inhibitor | HEK293 TRPC4/MOR, membrane potential dye fluorescence; channel activated by saturating DAMGO dose;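 active = compounds whose fluorescence signal differed from control wells by over 3 SD, either direction, in both duplicate plates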
TRPC4 spec: mouse TRPC4 off-target activity of TRPC6 inhibitors | activity change, negative = inhibition, % at 10 µM | AID 2777 | shares compounds with TRPC6 inhibitor | HEK293 TRPC4/mu-opioid, membrane potential fluorescence | 61% of 920 active;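 active = rise or fall in signal beyond 3 SD of buffer-only wells in both replicate plates, either sign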;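 note: integrated kinetic ratio of fluorescence range over baseline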
HEK293 MPD ctr 2-1: second counter-screen for TRPC6 inhibitors: parental HEK293 cells; shares compounds with TRPC6 inhibitor; parental HEK293 membrane potential dye fluorescence; maximal acetylcholine challenge after compound addition; signal change vs control, % at 10 µM; 31% of 920 active; AID 2779;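 active = membrane potential signal moving either way by over 3 SD of the maximum-effect control, in both duplicate plates, meaning non-specific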
HEK293 MPD ctr-1: checks TRPC6 inhibitor effects in parental HEK293 cells; parental HEK293 membrane potential dye fluorescence; membrane potential signal change, % at 10 µM; shares compounds with TRPC6 inhibitor; 60% of 920 active;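 active = membrane potential signal shifting up or down by more than 3 SD of buffer-only wells, on both duplicate plates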
HEK293 MPD ctr-2: counter-screen for TRPC6 modulators: effect in parental HEK293 cells | shares compounds with TRPC6 inhibitor | membrane potential dye fluorescence | membrane potential signal change, % at 10 µM | 51% of 2,400 active | AID 488924;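 active = membrane potential signal moves up or down beyond 5 SD from buffer-only wells, on both duplicate plates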
HEK293 MPD ctr 2-2: second check of TRPC6 modulator effects in parental HEK293 cells. shares compounds with TRPC6 inhibitor. membrane potential dye fluorescence; after compound, maximal acetylcholine stimulation. inhibition, % at 10 µM. 14% of 2,400 active. AID 488926;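 active = membrane potential signal drops by more than 5 SD from the mean control signal, in both duplicate plates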
TRPC4 ctr mod: selectivity of TRPC6 modulators against mouse TRPC4. 69% of 2,400 active. HEK293 TRPC4/mu-opioid, membrane potential fluorescence. AID 488927. percent change from control (negative = decrease, positive = increase), % at 10 µM. shares compounds with TRPC6 inhibitor;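 active = membrane potential signal moved up or down beyond 5 SD of buffer control wells, in both duplicate plates, actives on both sides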
TRPC4/MOR inh 2: second selectivity test of TRPC6 modulators against mouse TRPC4. shares compounds with TRPC6 inhibitor. HEK293 TRPC4/mu-opioid, membrane potential dye fluorescence; stimulated with maximal-effect DAMGO. inhibition, % at 10 µM. 55% of 2,400 active;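 active = drop in membrane potential signal beyond 5 SD of the control wells in both duplicate plates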;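 note: TRPC4 counter screen for TRPC6 hits run under conditions tuned for TRPC6 not TRPC4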
TRPC6 block conf: mouse TRPC6 inhibitor confirmation; shares compounds with TRPC6 inhibitor; HEK293-TRPC6, membrane potential dye, ACh-evoked depolarization; inhibition, % at 10 µM; 43% of 3,300 active; AID 488960;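 active = fluorescence ratio falls more than 5 SD below the full-stimulation control mean, in both duplicate runs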;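 note: integrated fluorescence ratio of peak minus minimum over baseline after agonist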
TRPC6 act confirm: mouse TRPC6 activator confirmation; shares compounds with TRPC6 inhibitor; HEK293-TRPC6 membrane potential dye fluorescence, FDSS; activation, % at 10 µM; 11% of 2,800 active; AID 488961;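 active = ratio signal rise beyond 5 SD above unstimulated control wells' mean, seen in both duplicate runs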
Large screens that a line does not name were inactive (follow-up assays come after a bar, where shown). Most compounds without a hit are left out; they make up all but 2.3% or so of the library.

CCn1c2c(c(=N)c3c1CCC3)CCCC2	TRPC6 inhibitor -5.3 | HEK293 MPD ctr-2 -284% | HEK293 MPD ctr 2-2 inactive | TRPC4 ctr mod -48% | TRPC4/MOR inh 2 31% | TRPC6 block conf inactive | TRPC6 act confirm inactive
Cc1cc(OCC(=O)Nc2ccc(N3CCN(C)CC3)cc2)ccc1Cl	TRPC4 block -6, TRPC6 inhibitor -5.14 | HEK293 MPD ctr-2 inactive | HEK293 MPD ctr 2-2 inactive | TRPC4 ctr mod 29.5% | TRPC4/MOR inh 2 52.0% | TRPC6 block conf inactive | TRPC6 act confirm inactive
Cc1cc(C(=O)NCC(=O)Nc2c(C)cccc2C)c(C)o1	none
Fc1ccc(Cn2nnc3ccccc32)cc1	TRPC6 inhibitor -7.91 | TRPC4 spec 2 inactive | TRPC4 spec inactive | HEK293 MPD ctr 2-1 inactive | HEK293 MPD ctr-1 -0.6% | TRPC6 block conf inactive | TRPC6 act confirm inactive
COc1ccccc1/C=C/C(=O)OCCN1C(=O)c2ccccc2C1=O	none
CCCCN(C)C(=O)Cn1nc(Cc2ccncc2)c2ccccc2c1=O	none
COc1ccc(NC(=O)CSc2nc3ccccc3c(=O)n2CCCN2CCC(C)CC2)c(OC)c1	TRPC6 inhibitor -9.2 | TRPC4 spec 2 22% | TRPC4 spec inactive | HEK293 MPD ctr 2-1 inactive | HEK293 MPD ctr-1 5.8% | TRPC6 block conf 57% | TRPC6 act confirm inactive
Nc1c(-c2ccccc2)sc2ccc3ccccc3[n+]12	TRPC6 inhibitor -4.99 | HEK293 MPD ctr-2 -99.0% | HEK293 MPD ctr 2-2 inactive | TRPC4 ctr mod -18.5% | TRPC4/MOR inh 2 inactive | TRPC6 block conf 44.0% | TRPC6 act confirm inactive
Cc1cc([N+](=O)[O-])ccc1NC(=O)CSc1nncn1-c1ccccn1	TRPC6 inhibitor -5.77 | HEK293 MPD ctr-2 inactive | HEK293 MPD ctr 2-2 inactive | TRPC4 ctr mod inactive | TRPC4/MOR inh 2 inactive | TRPC6 block conf inactive | TRPC6 act confirm inactive
COc1ccc2nc(C)cc(N3CCC(C(N)=O)CC3)c2c1	TRPC6 inhibitor -9.1 | HEK293 MPD ctr-2 -356% | HEK293 MPD ctr 2-2 94% | TRPC4 ctr mod -60% | TRPC4/MOR inh 2 62% | TRPC6 block conf 72% | TRPC6 act confirm inactive
CCN(CC(=O)Nc1ccc(NC(C)=O)cc1)C(=O)c1cc(CN2C(=O)c3ccccc3C2=O)ccc1OC	none
Cc1cccc(NS(=O)(=O)c2cc(C(=O)N3CCN(C)CC3)ccc2C)c1	none
CCc1ccc2[nH]c(=O)c(C(c3nnnn3Cc3ccc(OC)cc3)N3CCOCC3)cc2c1 (stereo not drawn)	none
CC1(C)NC(=O)N(CCCCOc2ccc3ccccc3c2Cl)C1=O	none
